Here are results for 1 compound from ChEMBL document CHEMBL3808325, “Discovery and Optimization of Macrocyclic Quinoxaline-pyrrolo-dihydropiperidinones as Potent Pim-1/2 Kinase Inhibitors” (ACS Med Chem Lett, 2016).

Data set [1] has as its target Casein kinase II subunit alpha (Homo sapiens) (UniProt P68400). The data set can be described thus: Inhibition of full-length human CSNK2A2 expressed in mammalian system assessed as remaining enzyme activity at 1 uM by KINOMEscan assay. Summed up: (§1)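 scanMAX KINOMEscan panel of 392 nonmutant kinases, compound tested at 1 μM. Result expressed as percent of control (POC). S(10) and S(1) scores are the fraction of kinases with POC below 10% and below 1%.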

Data set [2] deals with Casein kinase I isoform epsilon (Homo sapiens) (UniProt P49674). The data set is described as follows: Inhibition of full-length human CSNK1E expressed in bacterial system assessed as remaining enzyme activity at 1 uM by KINOMEscan assay. The procedure, abridged: as §1
Sequence of Casein kinase I isoform epsilon (Homo sapiens) (P49674 whole entry, looked up, canonical isoform): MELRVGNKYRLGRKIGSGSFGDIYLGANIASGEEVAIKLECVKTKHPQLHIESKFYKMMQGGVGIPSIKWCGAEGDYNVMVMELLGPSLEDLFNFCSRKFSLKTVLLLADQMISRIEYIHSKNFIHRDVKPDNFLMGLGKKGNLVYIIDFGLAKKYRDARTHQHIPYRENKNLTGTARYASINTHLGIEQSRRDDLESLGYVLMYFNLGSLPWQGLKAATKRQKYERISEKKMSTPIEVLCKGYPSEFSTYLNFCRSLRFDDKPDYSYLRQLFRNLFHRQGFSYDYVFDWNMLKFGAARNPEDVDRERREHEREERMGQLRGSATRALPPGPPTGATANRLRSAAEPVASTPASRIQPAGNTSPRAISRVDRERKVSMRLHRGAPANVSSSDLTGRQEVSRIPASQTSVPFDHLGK
The subject of data set [3] is Mus musculus. The data set is described as follows: Toxicity in human KMS-12-BM cells xenografted SCID-beige mouse assessed as drug tolerability at 10 to 100 mg/kg, po qd. The following applies: in vivo. It counts as organism-based. Summed up: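 Tolerability followed in KMS-12-BM xenograft mice given oral doses once daily at 10, 25, 50 or 100 mg/kg over a 16-day efficacy study. Body weight monitored throughout.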
(Xenograft models place foreign cells or tissue in a host animal.)

Data set [4] has as its target Casein kinase I isoform alpha-like (Homo sapiens) (UniProt Q8N752). The data set is described as follows: Inhibition of full-length human CSNK1A1L expressed in bacterial system assessed as remaining enzyme activity at 1 uM by KINOMEscan assay. The procedure, abridged:
as §1

For data set [5], the system named is Mus musculus. The data set can be described thus: In vivo inhibition of Pim1/2-mediated BAD protein phosphorylation at Ser-112 in human KMS-12-BM cells xenografted in SCID-beige mouse assessed as pBAD level at 100 mg/kg, po administered as single dose measured after 6 hrs by meso scale discovery assay. It counts as functional. Also noted: scale not given: the % may be the effect or the level left. Summed up:
(§2)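 KMS-12-BM xenograft mice given a single oral dose of 25, 50 or 100 mg/kg. Tumor Ser-112 pBAD measured at time points through 16 h postdose. EC50 obtained by fitting all individual total plasma concentration–pBAD response data. Unbound value derived from mouse plasma fraction unbound.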

The target in data set [6] is Serine/threonine-protein kinase pim-1 (Homo sapiens, UniProt P11309). The data set is described as follows: Inhibition of human full-length Pim1 expressed in Escherichia coli assessed as phosphorylation of biotinylated BAD peptide at Ser-112 preincubated for 30 mins followed by substrate addition measured after 1 hr by HTRF assay.
Sequence of Serine/threonine-protein kinase pim-1 (P11309 whole entry): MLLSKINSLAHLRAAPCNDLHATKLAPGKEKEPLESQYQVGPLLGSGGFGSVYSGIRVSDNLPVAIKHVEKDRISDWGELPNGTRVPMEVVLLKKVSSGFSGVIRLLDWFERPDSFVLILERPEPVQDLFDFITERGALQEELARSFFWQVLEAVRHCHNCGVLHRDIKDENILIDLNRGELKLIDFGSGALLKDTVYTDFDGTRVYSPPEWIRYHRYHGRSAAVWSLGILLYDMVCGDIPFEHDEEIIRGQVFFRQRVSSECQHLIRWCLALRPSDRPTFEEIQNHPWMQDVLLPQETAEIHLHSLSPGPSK
Data set [7] deals with Dual specificity tyrosine-phosphorylation-regulated kinase 1B (Homo sapiens) (UniProt Q9Y463). The data set is described as follows: Inhibition of human DYRK1B assessed as remaining enzyme activity at 1 uM by KINOMEscan assay. The procedure, abridged:
as §1

The target of data set [8] is Homeodomain-interacting protein kinase 2 (Homo sapiens) (UniProt Q9H2X6). The data set is described as follows: Inhibition of human HIPK2 assessed as remaining enzyme activity at 1 uM by KINOMEscan assay. Summed up:
as §1

Data set [9] can be described thus: Antitumor activity against human KMS-12-BM cells xenografted in SCID-beige mouse at 100 mg/kg, po qd relative to vehicle control. It counts as functional. As to conditions: read-out: TGI. Summed up:
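Mouse KMS-12-BM xenograft efficacy study running 16 days. Oral dosing once daily at 10, 25, 50 or 100 mg/kg. Tumor volume compared with vehicle-treated controls.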

A short description of data set [10]: Clearance in Sprague-Dawley rat at 2 mg/kg, iv. It counts as ADME, organism-based. The following applies: in vivo. Summed up: (§3)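 Pharmacokinetics in male Sprague–Dawley rats. Clearance also expressed as a percentage of liver blood flow. Oral bioavailability determined.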
Data set [11] has as its target Serine/threonine-protein kinase PIM (Homo sapiens, UniProt P11309+Q9P1W9+Q86V86). The data set can be described thus: Inhibition of Pim1/2 in human KMS-12-BM cells assessed as phosphorylation of full-length BAD protein at Ser-112 incubated for 110 mins by flow cytometric analysis in presence of 20% FBS. It is filed as cell-based. The procedure, abridged: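 Cell assay in KMS-12-BM, a multiple myeloma line with relatively high endogenous Pim-1/2. Pim-dependent phosphorylation of full-length endogenous BAD at Ser-112 measured.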
On the technique in general: In flow cytometry, cells or beads pass a laser one at a time.

A further data set relates to Rattus norvegicus. The data set can be described thus: Clearance in Sprague-Dawley rat at 2 mg/kg, iv relative to hepatic blood flow. It is filed as ADME, organism-based, Liver. As to conditions: in vivo. Summed up: as §3
Data set [12] deals with Mus musculus. The data set can be described thus: In vivo inhibition of Pim1/2-mediated BAD protein phosphorylation at Ser-112 in human KMS-12-BM cells xenografted in SCID-beige mouse measured after 6 to 16 hrs by meso scale discovery assay. It is filed as functional, organism-based. The procedure, abridged:
as §2

Data set [13] deals with Mus musculus. The data set is described as follows: In vivo inhibition of Pim1/2-mediated BAD protein phosphorylation at Ser-112 in human KMS-12-BM cells xenografted in SCID-beige mouse assessed as pBAD level at 25 mg/kg, po administered as single dose measured after 6 hrs by meso scale discovery assay. It counts as functional. Details: scale not given: the % may be the effect or the level left. The procedure, abridged:
as §2

Data set [14] concerns Mus musculus. The data set is described as follows: In vivo inhibition of Pim1/2-mediated BAD protein phosphorylation at Ser-112 in human KMS-12-BM cells xenografted in SCID-beige mouse assessed as pBAD level at 100 mg/kg, po administered as single dose measured after 16 hrs by meso scale discovery assay. It counts as functional. Details: scale not given: the % may be the effect or the level left. Summed up: as §2

Sequence of Dual specificity tyrosine-phosphorylation-regulated kinase 1B (Homo sapiens) (Q9Y463 whole entry, looked up): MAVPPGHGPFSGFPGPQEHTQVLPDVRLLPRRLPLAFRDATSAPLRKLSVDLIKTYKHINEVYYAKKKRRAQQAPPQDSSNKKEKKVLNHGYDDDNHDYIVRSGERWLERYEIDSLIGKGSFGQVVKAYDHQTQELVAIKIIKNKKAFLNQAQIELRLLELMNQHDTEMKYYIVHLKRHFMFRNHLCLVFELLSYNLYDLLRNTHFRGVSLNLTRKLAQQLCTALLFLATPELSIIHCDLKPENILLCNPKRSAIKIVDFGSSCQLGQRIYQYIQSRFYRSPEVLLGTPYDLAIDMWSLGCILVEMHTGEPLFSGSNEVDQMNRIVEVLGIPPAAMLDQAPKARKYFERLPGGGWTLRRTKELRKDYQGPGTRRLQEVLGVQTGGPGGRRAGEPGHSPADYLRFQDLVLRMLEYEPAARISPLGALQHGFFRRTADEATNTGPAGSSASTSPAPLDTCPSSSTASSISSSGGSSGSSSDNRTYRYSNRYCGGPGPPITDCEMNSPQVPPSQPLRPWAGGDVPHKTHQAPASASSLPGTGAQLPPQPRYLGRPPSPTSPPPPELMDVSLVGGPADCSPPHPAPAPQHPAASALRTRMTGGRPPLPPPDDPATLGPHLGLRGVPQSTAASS
Sequence of Homeodomain-interacting protein kinase 2 (Homo sapiens) (Q9H2X6 whole entry, looked up): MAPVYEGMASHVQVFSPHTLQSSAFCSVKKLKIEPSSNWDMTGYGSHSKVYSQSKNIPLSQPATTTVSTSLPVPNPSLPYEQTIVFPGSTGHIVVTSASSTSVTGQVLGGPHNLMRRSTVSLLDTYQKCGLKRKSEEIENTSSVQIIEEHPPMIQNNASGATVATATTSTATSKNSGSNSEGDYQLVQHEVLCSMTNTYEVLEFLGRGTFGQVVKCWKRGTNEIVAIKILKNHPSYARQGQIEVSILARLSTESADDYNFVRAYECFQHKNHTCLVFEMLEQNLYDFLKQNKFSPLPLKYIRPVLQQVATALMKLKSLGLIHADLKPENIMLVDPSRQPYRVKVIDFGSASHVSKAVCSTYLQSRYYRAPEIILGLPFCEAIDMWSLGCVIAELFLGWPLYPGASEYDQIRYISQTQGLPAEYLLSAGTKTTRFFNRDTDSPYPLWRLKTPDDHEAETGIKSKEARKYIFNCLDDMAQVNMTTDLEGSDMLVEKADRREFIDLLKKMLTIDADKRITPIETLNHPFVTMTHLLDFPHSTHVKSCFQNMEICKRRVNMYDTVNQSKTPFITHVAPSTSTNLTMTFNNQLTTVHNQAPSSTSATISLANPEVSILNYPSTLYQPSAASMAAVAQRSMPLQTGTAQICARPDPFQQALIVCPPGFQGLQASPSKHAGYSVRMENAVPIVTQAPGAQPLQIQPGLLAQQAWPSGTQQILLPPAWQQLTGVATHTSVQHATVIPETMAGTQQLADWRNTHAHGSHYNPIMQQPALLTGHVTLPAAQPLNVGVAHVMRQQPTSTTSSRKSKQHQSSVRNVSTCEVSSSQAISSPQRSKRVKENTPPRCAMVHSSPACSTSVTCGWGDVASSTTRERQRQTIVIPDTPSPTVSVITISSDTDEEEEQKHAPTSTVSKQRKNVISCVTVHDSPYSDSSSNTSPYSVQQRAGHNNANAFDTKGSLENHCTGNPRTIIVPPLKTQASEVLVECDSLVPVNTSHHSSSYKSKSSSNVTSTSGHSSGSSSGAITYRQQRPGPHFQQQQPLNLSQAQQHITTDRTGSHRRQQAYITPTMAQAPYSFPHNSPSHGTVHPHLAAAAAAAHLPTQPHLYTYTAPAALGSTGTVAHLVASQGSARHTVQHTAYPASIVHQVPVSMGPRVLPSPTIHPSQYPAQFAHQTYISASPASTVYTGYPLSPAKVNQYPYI
Sequence of Casein kinase II subunit alpha (Homo sapiens) (P68400 whole entry, looked up): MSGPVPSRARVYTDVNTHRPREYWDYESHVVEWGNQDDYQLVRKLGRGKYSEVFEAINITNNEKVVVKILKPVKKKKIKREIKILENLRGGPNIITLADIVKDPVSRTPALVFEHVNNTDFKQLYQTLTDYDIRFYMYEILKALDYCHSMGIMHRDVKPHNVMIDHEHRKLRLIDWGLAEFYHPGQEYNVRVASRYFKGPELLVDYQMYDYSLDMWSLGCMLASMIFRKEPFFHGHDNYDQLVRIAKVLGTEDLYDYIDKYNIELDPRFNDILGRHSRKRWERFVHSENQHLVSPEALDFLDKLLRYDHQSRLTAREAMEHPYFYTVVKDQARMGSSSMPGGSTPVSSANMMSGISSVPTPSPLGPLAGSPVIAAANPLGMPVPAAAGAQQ
Sequence of Casein kinase I isoform alpha-like (Homo sapiens) (Q8N752 whole entry, canonical isoform): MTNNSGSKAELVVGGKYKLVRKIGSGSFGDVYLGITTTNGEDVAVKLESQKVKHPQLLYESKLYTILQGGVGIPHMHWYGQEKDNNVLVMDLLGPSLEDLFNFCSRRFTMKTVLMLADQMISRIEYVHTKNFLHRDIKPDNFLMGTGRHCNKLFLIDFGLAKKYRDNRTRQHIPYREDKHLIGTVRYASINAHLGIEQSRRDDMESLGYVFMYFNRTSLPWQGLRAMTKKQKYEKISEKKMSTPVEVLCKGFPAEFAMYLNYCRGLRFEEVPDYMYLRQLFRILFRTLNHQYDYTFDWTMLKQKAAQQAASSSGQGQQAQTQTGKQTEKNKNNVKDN

By IC50 is commonly meant the concentration at which inhibition is half-maximal. In general, clearance refers to the volume of plasma or blood freed of the substance per unit of time. What is called EC50 is the midpoint of the concentration-response curve. In the case of `Cc1nc2cccc3c2nc1N[C@H](C)/C=C\C[C@H]1CNC(=O)c2cc-3[nH]c21`, the Activity was under 10% in data set [1]; under 10% in [2]; “Non-toxic” with Mus musculus [3]; under 10% in data set [4]; 66% with Mus musculus [5]; under 10% in [7]. In addition, the Activity was under 10% in data set [8], “Dose-dependent effect” in the data set with Mus musculus [12], 35% with Mus musculus [13] and 53% in the data set on Mus musculus [14]. The IC50 came out at 0.0003 µM in [6] and 0.025 µM in data set [11]. In addition, the inhibition in vivo at 100 mg/kg in data set [9] was found to be 100%. The compound further gave a clearance in [10] of 0.47 L/h/kg. Also, in the data set on Rattus norvegicus, the CL came to 14%. Also, the EC50 in the data set with Mus musculus [12] came out at 3.6 µM.
